Test [1] has as its system Pseudomonas aeruginosa. The experiment in a line: Potentiation of rifampicin-induced antimicrobial activity against MDR/XDR Pseudomonas aeruginosa isolate PA260-97103 harboring GyrA Thr83Ile mutant assessed as rifampicin MIC50 incubated for 18 hrs by broth microdilution method (reference value: 8 microg/ml). The test is classed as functional. The settings on record: isolate PA260-97103, 18 h.

The subject of test [2] is Acinetobacter baumannii. The experiment in a line: Synergistic antibacterial activity against multidrug-resistant Acinetobacter baumannii 110193 assessed as fractional inhibitory concentration index in presence of rifampicin incubated for 18 hrs by broth dilution method. In kind it is functional. A general note: Dilution methods test growth across graded concentrations, often in twofold steps.

Test [3] relates to Pseudomonas aeruginosa. Kind of test: Synergistic antibacterial activity against MDR/XDR Pseudomonas aeruginosa isolate PA264-104354 harboring GyrA T83I mutant assessed as fractional inhibitory concentration index in presence of ciprofloxacin incubated for 18 hrs by broth microdilution method. The test is classed as functional. In short, it runs like this:
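Checkerboard synergy assay. Antibiotic and adjuvant in twofold dilutions in Mueller-Hinton broth. Inoculum 5 × 10^5 CFU/mL from a 0.5 McFarland suspension, 18 h at 37 °C, MIC read by turbidity and confirmed at 590 nm. FIC = MIC in combination / MIC alone for each agent, FICI = sum. Interpreted as ≤0.5 synergy, 0.5–4 no interaction, >4 antagonism.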

Test [4] deals with Pseudomonas aeruginosa. The experiment in a line: Potentiation of minocycline-induced antimicrobial activity against MDR/XDR Pseudomonas aeruginosa isolate PA260-97103 harboring GyrA Thr83Ile mutant assessed as minocycline MIC50 incubated for 18 hrs by broth microdilution method (reference value: 16 microg/ml). The test is classed as functional. The settings on record: isolate PA260-97103, 18 h.

Test [5] deals with Pseudomonas aeruginosa. The experiment in a line: Disruption of electrical component of PMF with transmembrane chemical component increment in Pseudomonas aeruginosa PAO1 membrane assessed as increase in tetracycline uptake measured every 1 min for 30 mins by fluorescence based assay. In kind it is organism-based. The conditions noted are these: Bacterial membrane. In short, it runs like this:
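P. aeruginosa PAO1 was grown to OD600 0.6, washed and resuspended in 10 mM HEPES pH 7.2, then treated with varying compound concentrations plus […] tetracycline. Fluorescence (ex 405/em 535 nm) was read each minute for 30 min at room temperature. Triplicates, averaged.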

The test system of test [6] is Pseudomonas aeruginosa. Kind of test: Potentiation of minocycline-induced antimicrobial activity against MDR/XDR Pseudomonas aeruginosa isolate PA264-104354 harboring GyrA Thr83Ile mutant assessed as minocycline MIC50 incubated for 18 hrs by broth microdilution method (reference value: 16 microg/ml). In kind it is functional. The settings on record: isolate PA264-104354, 18 h.

The subject of test [7] is Pseudomonas aeruginosa. The experiment in a line: Potentiation of minocycline-induced antibacterial activity against MDR/XDR Pseudomonas aeruginosa isolate PA259-96918 harboring GyrA T83I mutant assessed as fold reduction in minocycline MIC at 7.5 uM incubated for 18 hrs by broth microdilution method. In kind it is functional.
The subject of test [8] is Acinetobacter baumannii. The experiment in a line: Antimicrobial activity against multidrug-resistant Acinetobacter baumannii AB031 incubated for 18 hrs by broth dilution method. In kind it is functional. The settings on record: AB031, 18 h. In short, it runs like this:
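Broth microdilution per CLSI: overnight cultures set to 0.5 McFarland in saline, diluted 1:50 in Mueller-Hinton broth to a final 5 × 10^5 CFU/mL, added to 2-fold serial dilutions, incubated 18 h at 37 °C; MIC is the lowest concentration without visible turbidity, confirmed at 590 nm.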

In test [9] the test system is Pseudomonas aeruginosa. Kind of test: Antimicrobial activity against XDR Pseudomonas aeruginosa isolate PA264 infected in Galleria mellonella larvae assessed as survival rate at 25 mg/kg co-administered with 25 mg/kg rifampicin at 2 hrs post-inoculation measured after 18 hrs relative to control. The test is classed as functional. In short, it runs like this: (§1)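 G. mellonella larvae were injected with ~5 CFU of P. aeruginosa PA264 (10 µL of 5 × 10^2 CFU/mL in PBS) and held 2 h at 37 °C. A single 10 µL injection followed: monotherapy or rifampicin + compound (25+25, 50+50 or 75+75 mg/kg), with PBS as control. Larvae kept at 37 °C were scored every 6 h to 24 h; dead = no response to touch. n = 30 (two runs of 15); Kaplan-Meier.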

The subject of test [10] is Klebsiella pneumoniae. The experiment in a line: Synergistic antibacterial activity against Klebsiella pneumoniae 113250 assessed as fractional inhibitory concentration index in presence of rifampicin incubated for 18 hrs by broth dilution method. The test is classed as functional. In short, it runs like this: (§2)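 Checkerboard titration of the adjuvant against the antibiotic, run under the CLSI microdilution conditions (MHB, 5 × 10^5 CFU/mL, 18 h, 37 °C). Each agent's FIC is its MIC in combination divided by its MIC alone; FICI is the sum of the two FICs. FICI ≤0.5 was read as synergy, >0.5–4.0 as no interaction, and >4.0 as antagonism.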

For test [11], the system named is Enterobacter cloacae. Kind of test: Potentiation of minocycline-induced antibacterial activity against Enterobacter cloacae 117029 assessed as fold reduction in minocycline MIC at 4.1 uM incubated for 18 hrs by broth dilution method. The test is classed as functional. In outline: (§3)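 Antibiotic MIC determined by CLSI broth microdilution (MHB, 5 × 10^5 CFU/mL, 18 h, 37 °C), once alone and once with a fixed concentration of the adjuvant. Potentiation is the ratio of the antibiotic MIC alone to its MIC in the presence of the adjuvant.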

The subject of test [12] is Klebsiella pneumoniae. The experiment in a line: Potentiation of minocycline-induced antibacterial activity against Klebsiella pneumoniae 116381 assessed as fold reduction in minocycline MIC at 4.1 uM incubated for 18 hrs by broth dilution method. The test is classed as functional. In outline: as §3
Test [13] deals with Pseudomonas aeruginosa. The experiment in a line: Antimicrobial activity against XDR Pseudomonas aeruginosa isolate PA264 infected in Galleria mellonella larvae assessed as survival rate at 50 mg/kg co-administered with 50 mg/kg rifampicin at 2 hrs post-inoculation measured after 18 hrs relative to control. In kind it is functional. In outline: as §1
For test [14], the system named is Pseudomonas aeruginosa. Kind of test: Antimicrobial activity against XDR Pseudomonas aeruginosa PA264 infected in Galleria mellonella larvae assessed as survival rate at 100 mg/kg administered 2 hrs post-inoculation measured after 18 hrs relative to control. The test is classed as functional. In short, it runs like this:
as §1

Test [15] has as its system Escherichia coli. Kind of test: Synergistic antibacterial activity against Escherichia coli 94474 assessed as fractional inhibitory concentration index in presence of minocycline incubated for 18 hrs by broth dilution method. The test is classed as functional. In short, it runs like this:
as §2

In test [16] the test system is Pseudomonas aeruginosa. Kind of test: Antimicrobial activity against XDR Pseudomonas aeruginosa isolate PA264 infected in Galleria mellonella larvae assessed as survival rate at 50 mg/kg co-administered with 50 mg/kg rifampicin at 2 hrs post-inoculation measured after 24 hrs relative to control. The test is classed as functional. In short, it runs like this:
as §1

The subject of test [17] is Pseudomonas aeruginosa. The experiment in a line: Potentiation of minocycline-induced antibacterial activity against MDR/XDR Pseudomonas aeruginosa isolate PA259-96918 harboring GyrA T83I mutant assessed as fold reduction in minocycline MIC at 9 uM incubated for 18 hrs by broth microdilution method. In kind it is functional.
Test [18] deals with Pseudomonas aeruginosa. The experiment in a line: Potentiation of rifampicin-induced antibacterial activity against MDR/XDR Pseudomonas aeruginosa isolate PA259-96918 harboring GyrA T83I mutant assessed as fold reduction in rifampicin MIC at 9 uM incubated for 18 hrs by broth microdilution method. In kind it is functional. In short, it runs like this: (§4)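 CLSI broth microdilution. Overnight cultures were set to 0.5 McFarland in saline, diluted 1:50 in Mueller-Hinton broth to a final 5 × 10^5 CFU/mL, and incubated 18 h at 37 °C against 2-fold antibiotic dilutions. A fixed adjuvant level was present throughout. MIC = lowest concentration with no visible turbidity, confirmed at 590 nm. Potentiation = fold drop in antibiotic MIC versus antibiotic alone.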

Test [19] deals with Pseudomonas aeruginosa. The experiment in a line: Potentiation of moxifloxacin-induced antibacterial activity against MDR/XDR Pseudomonas aeruginosa isolate PA260-97103 harboring GyrA T83I mutant assessed as fold reduction in moxifloxacin MIC at 9 uM incubated for 18 hrs by broth microdilution method. The test is classed as functional. In short, it runs like this:
as §4

Consider `COc1c(N2C[C@@H]3CCCN(CCCCCCCCCCCCO[C@@H]4[C@@H](O)[C@H](N)C[C@H](N)[C@H]4O[C@H]4O[C@H](CN)[C@@H](O)C[C@H]4N)[C@@H]3C2)c(F)cc2c(=O)c(C(=O)O)cn(C3CC3)c12.Cl.Cl.Cl.Cl.Cl`, for which the MIC50 – broadly, an inhibitory concentration at the 50% level, which refers to growth in some studies and to a panel of isolates in others – in test [1] is 0.06 µg/mL; in test [4], 0.5 µg/mL; in test [6], 0.5 µg/mL. Further, the “fractional inhibitory concentration index (FICI)” value in [2] is given as 0.031 - 0.047; in test [3] it was 0.16. In addition, the Activity result in test [5] was “Dose-dependent effect”. In addition, in [7], the “fold change (FC)” value is reported as 32. In addition, the MIC – broadly, the smallest concentration in the dilution series that meets the test's criterion for growth inhibition – in test [8] came to 128 µg/mL.

For the compound `Cl.Cl.Cl.Cl.Cl.NC[C@H]1O[C@H](O[C@H]2[C@H](OCCCCCCCCCCCCN3CCN(c4cc5c(cc4F)c(=O)c(C(=O)O)cn5C4CC4)CC3)[C@@H](O)[C@H](N)C[C@@H]2N)[C@H](N)C[C@@H]1O`, the survival at 25 mg/kg in [9] was determined as 33%. Moreover, the results for the “fractional inhibitory concentration index (FICI)” value in test [10] and in [15] were 0.039 and 0.063 - 0.078, respectively. Besides, the “fold change (FC)” value in test [11] and in test [12] was 16 in each case. Also, the values for the survival at 50 mg/kg in [13] and in test [16] were 60% and 33%, respectively. For the same compound, the survival at 100 mg/kg in [14] came out at 0%.

Regarding `Cl.Cl.Cl.Cl.Cl.Cl.NC[C@H]1O[C@H](O[C@H]2[C@H](OCCCCCCCCCCN3CCN(Cc4cccc5ccccc45)CC3)[C@@H](O)[C@H](N)C[C@@H]2N)[C@H](N)C[C@@H]1O`, the “fold change (FC)” value in test [17] is 64; in test [18], “>=256”; in test [19] it was 128.

The record behind these values is ChEMBL document CHEMBL4354800, “Amphiphilic nebramine-based hybrids Rescue legacy antibiotics from intrinsic resistance in multidrug-resistant Gram-negative bacilli” (Eur J Med Chem, 2019).
